# Laboratory results reported in ChEMBL document CHEMBL1154235, “Rational design and semisynthesis of betulinic acid analogues as potent topoisomerase inhibitors” (J Nat Prod, 2009).
# Activity calls are given as the source filed them. No cut-off for these calls is given here.
# Columns and labels:
# [1] = biological target: DNA topoisomerase 2-alpha (Homo sapiens) (UniProt P11388); test: Inhibition of topoisomerase 2 alpha catalytic activity assessed as decatenation of kinetoplast DNA at 100 uM after 15 mins by agarose gel electrophoresis
# HCT-116 [2] = test: Antiproliferative activity against human HCT116 cells after 3 days by XTT assay; type: functional, cell-based; settings: HCT-116, 72 h
# Summary of the method: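 Cells plated at 4000/well and grown 1 day at 37 °C, then exposed to a range of drug concentrations for 3 more days. Read-out by XTT tetrazolium reduction on a plate reader. Each concentration run in triplicate. IC50 taken from a linear-quadratic fit. Assays repeated two or three times and reported as mean ± SE. HCT-116 kept in modified McCoy's 5a and SW948 in Leibovitz's L-15, each with 10% heat-inactivated FBS and 2 mM L-glutamine.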
# MDA-MB-231 = test: Antiproliferative activity against human MDA-MB-231 cells after 3 days by MTT assay; type: functional, cell-based; settings: MDA-MB-231, 72 h
# Summary of the method: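 MDA-MB-231 cells kept in RPMI 1640 with 10% heat-inactivated FBS and 25 mM HEPES at 37 °C in 5% CO2. Plated at about 15 000/well and preincubated 1 day, then exposed to compound for 3 days at 37 °C, with doses in triplicate. MTT added for 4 h, formazan dissolved in detergent overnight at room temperature in the dark, OD read at 580 nm against a cell-free blank. Cell numbers from a calibration curve; IC50 from dose-response curves.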
# CCRF-CEM = test: Cytotoxicity against human CCRF-CEM cells assessed as cell growth at 10 uM; type: functional; settings: read-out: Activity
# Summary of the method: (§1)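 Single-dose screen at 10 µM against the 60 human cell line panel, run by the NCI Developmental Therapeutics Program and scored as cell growth.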
# HL-60(TB) = test: Cytotoxicity against human HL-60(TB) cells assessed as cell growth at 10 uM; type: functional; settings: read-out: Activity
# Summary of the method: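 Single-dose screen run externally by the NCI Developmental Therapeutics Program across its 60 human tumour cell line panel. Compound tested at 10 µM.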
# MOLT-4 = test: Cytotoxicity against human MOLT4 cells assessed as cell growth at 10 uM; type: functional; settings: read-out: Activity; summary of the method: as §1
# RPMI-8226 = test: Cytotoxicity against human RPMI8226 cells assessed as cell growth at 10 uM; type: functional; settings: read-out: Activity; summary of the method: as §1
# A549 = test: Cytotoxicity against human A549 cells assessed as cell growth at 10 uM; type: functional; settings: read-out: Activity; summary of the method: as §1
# EKVX = test: Cytotoxicity against human EKVX cells assessed as cell growth at 10 uM; type: functional; settings: read-out: Activity; summary of the method: as §1
# HOP-62 = test: Cytotoxicity against human HOP62 cells assessed as cell growth at 10 uM; type: functional; settings: read-out: Activity; summary of the method: as §1
# HOP-92 = test: Cytotoxicity against human HOP92 cells assessed as cell growth at 10 uM; type: functional; settings: read-out: Activity; summary of the method: as §1
# NCI-H226 = test: Cytotoxicity against human NCI-H226 cells assessed as cell growth at 10 uM; type: functional; settings: read-out: Activity; summary of the method: as §1
# NCI-H23 = test: Cytotoxicity against human NCI-H23 cells assessed as cell growth at 10 uM; type: functional; settings: read-out: Activity; summary of the method: as §1
# NCI-H322M = test: Cytotoxicity against human NCI-H322M cells assessed as cell growth at 10 uM; type: functional; settings: read-out: Activity; summary of the method: as §1
# NCI-H460 = test: Cytotoxicity against human NCI-H460 cells assessed as cell growth at 10 uM; type: functional; settings: read-out: Activity; summary of the method: as §1
# NCI-H522 = test: Cytotoxicity against human NCI-H522 cells assessed as cell growth at 10 uM; type: functional; settings: read-out: Activity; summary of the method: as §1
# HCC 2998 = test: Cytotoxicity against human HCC2998 cells assessed as cell growth at 10 uM; type: functional; settings: read-out: Activity; summary of the method: as §1
# HCT-116 [3] = test: Cytotoxicity against human HCT116 cells assessed as cell growth at 10 uM; type: functional; settings: read-out: Activity; summary of the method: as §1
# HT-29 = test: Cytotoxicity against human HT-29 cells assessed as cell growth at 10 uM; type: functional; settings: read-out: Activity; summary of the method: as §1
# KM12 = test: Cytotoxicity against human KM12 cells assessed as cell growth at 10 uM; type: functional; settings: read-out: Activity; summary of the method: as §1
# SW-620 = test: Cytotoxicity against human SW620 cells assessed as cell growth at 10 uM; type: functional; settings: read-out: Activity
# SF-295 = test: Cytotoxicity against human SF295 cells assessed as cell growth at 10 uM; type: functional; settings: read-out: Activity; summary of the method: as §1
# SF-539 = test: Cytotoxicity against human SF539 cells assessed as cell growth at 10 uM; type: functional; settings: read-out: Activity; summary of the method: as §1
# SNB-19 = test: Cytotoxicity against human SNB19 cells assessed as cell growth at 10 uM; type: functional; settings: read-out: Activity; summary of the method: as §1
# SNB-75 = test: Cytotoxicity against human SNB75 cells assessed as cell growth at 10 uM; type: functional; settings: read-out: Activity
# U-251 = test: Cytotoxicity against human U251 cells assessed as cell growth at 10 uM; type: functional; settings: read-out: Activity
# Malme-3M = test: Cytotoxicity against human MALME-3M cells assessed as cell growth at 10 uM; type: functional; settings: read-out: Activity; summary of the method: as §1
# M14 = test: Cytotoxicity against human M14 cells assessed as cell growth at 10 uM; type: functional; settings: read-out: Activity; summary of the method: as §1
# SK-MEL-28 = test: Cytotoxicity against human SK-MEL-28 cells assessed as cell growth at 10 uM; type: functional; settings: read-out: Activity; summary of the method: as §1
# SK-MEL-5 = test: Cytotoxicity against human SK-MEL-5 cells assessed as cell growth at 10 uM; type: functional; settings: read-out: Activity; summary of the method: as §1
# UACC-257 = test: Cytotoxicity against human UACC257 cells assessed as cell growth at 10 uM; type: functional; settings: read-out: Activity
# UACC-62 = test: Cytotoxicity against human UACC62 cells assessed as cell growth at 10 uM; type: functional; settings: read-out: Activity
# OVCAR-4 = test: Cytotoxicity against human OVCAR4 cells assessed as cell growth at 10 uM; type: functional; settings: read-out: Activity; summary of the method: as §1
# OVCAR-5 = test: Cytotoxicity against human OVCAR5 cells assessed as cell growth at 10 uM; type: functional; settings: read-out: Activity; summary of the method: as §1
# OVCAR-8 = test: Cytotoxicity against human OVCAR8 cells assessed as cell growth at 10 uM; type: functional; settings: read-out: Activity; summary of the method: as §1
# NCI/ADR-RES = test: Cytotoxicity against human NCI/ADR-RES cells assessed as cell growth at 10 uM; type: functional; settings: read-out: Activity; summary of the method: as §1
# SK-OV-3 = test: Cytotoxicity against human SKOV3 cells assessed as cell growth at 10 uM; type: functional; settings: read-out: Activity; summary of the method: as §1
# 786-0 = test: Cytotoxicity against human 786-0 cells assessed as cell growth at 10 uM; type: functional; settings: read-out: Activity; summary of the method: as §1
# ACHN = test: Cytotoxicity against human ACHN cells assessed as cell growth at 10 uM; type: functional; settings: read-out: Activity; summary of the method: as §1
# CAKI-1 = test: Cytotoxicity against human Caki1 cells assessed as cell growth at 10 uM; type: functional; settings: read-out: Activity; summary of the method: as §1
# RXF 393 = test: Cytotoxicity against human […] cells assessed as cell growth at 10 uM; type: functional; settings: read-out: Activity; summary of the method: as §1
# SN12C = test: Cytotoxicity against human SN12C cells assessed as cell growth at 10 uM; type: functional; settings: read-out: Activity; summary of the method: as §1
# TK-10 = test: Cytotoxicity against human TK10 cells assessed as cell growth at 10 uM; type: functional; settings: read-out: Activity
# UO-31 = test: Cytotoxicity against human UO31 cells assessed as cell growth at 10 uM; type: functional; settings: read-out: Activity
# MCF7 = test: Cytotoxicity against human MCF7 cells assessed as cell growth at 10 uM; type: functional; settings: read-out: Activity; summary of the method: as §1
# Sequence of DNA topoisomerase 2-alpha (Homo sapiens) (P11388 whole entry): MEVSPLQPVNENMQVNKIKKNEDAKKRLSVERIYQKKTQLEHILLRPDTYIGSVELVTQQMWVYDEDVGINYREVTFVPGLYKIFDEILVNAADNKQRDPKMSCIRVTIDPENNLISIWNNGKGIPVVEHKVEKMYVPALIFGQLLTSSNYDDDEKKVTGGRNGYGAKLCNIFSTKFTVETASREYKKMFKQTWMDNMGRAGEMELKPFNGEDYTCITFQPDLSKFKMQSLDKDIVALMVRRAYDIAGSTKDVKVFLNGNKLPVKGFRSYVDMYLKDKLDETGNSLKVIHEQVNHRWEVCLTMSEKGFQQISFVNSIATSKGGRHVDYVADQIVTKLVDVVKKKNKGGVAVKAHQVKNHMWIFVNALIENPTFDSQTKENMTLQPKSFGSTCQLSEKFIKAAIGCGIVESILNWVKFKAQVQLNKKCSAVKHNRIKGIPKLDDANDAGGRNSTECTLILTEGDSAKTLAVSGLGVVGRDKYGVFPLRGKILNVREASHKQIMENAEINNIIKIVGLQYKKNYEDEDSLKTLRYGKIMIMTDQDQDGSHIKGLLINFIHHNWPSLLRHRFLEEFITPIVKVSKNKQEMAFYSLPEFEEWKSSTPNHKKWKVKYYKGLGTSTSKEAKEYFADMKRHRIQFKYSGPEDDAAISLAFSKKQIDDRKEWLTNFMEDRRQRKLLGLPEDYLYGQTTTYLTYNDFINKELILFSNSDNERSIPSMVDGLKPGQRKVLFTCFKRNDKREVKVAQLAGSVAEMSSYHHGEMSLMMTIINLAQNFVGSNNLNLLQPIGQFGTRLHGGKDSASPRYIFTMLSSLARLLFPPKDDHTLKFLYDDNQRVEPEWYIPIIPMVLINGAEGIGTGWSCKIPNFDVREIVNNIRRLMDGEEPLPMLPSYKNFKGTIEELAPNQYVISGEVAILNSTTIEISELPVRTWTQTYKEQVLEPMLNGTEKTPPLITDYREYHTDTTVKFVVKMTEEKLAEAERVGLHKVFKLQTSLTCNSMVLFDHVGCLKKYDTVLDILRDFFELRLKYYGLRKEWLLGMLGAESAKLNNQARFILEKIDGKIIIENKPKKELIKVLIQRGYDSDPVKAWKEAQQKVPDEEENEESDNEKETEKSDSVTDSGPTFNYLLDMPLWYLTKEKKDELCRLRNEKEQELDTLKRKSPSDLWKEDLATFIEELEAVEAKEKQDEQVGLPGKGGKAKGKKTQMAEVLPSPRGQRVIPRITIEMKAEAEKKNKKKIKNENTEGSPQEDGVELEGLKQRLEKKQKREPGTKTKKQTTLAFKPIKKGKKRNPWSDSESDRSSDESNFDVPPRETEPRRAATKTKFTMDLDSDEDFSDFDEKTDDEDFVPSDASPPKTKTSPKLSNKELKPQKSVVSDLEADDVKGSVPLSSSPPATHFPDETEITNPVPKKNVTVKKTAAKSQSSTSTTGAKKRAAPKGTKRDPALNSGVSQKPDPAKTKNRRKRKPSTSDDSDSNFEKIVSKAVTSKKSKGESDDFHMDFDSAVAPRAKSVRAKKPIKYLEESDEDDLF
smiles,measurement,setting,value
C=C(C)[C@@H]1CC[C@]2(C(O)=S)CC[C@]3(C)[C@H](CC[C@@H]4[C@@]5(C)CC[C@H](O)C(C)(C)[C@@H]5CC[C@]43C)[C@@H]12,inhibition,[1],Active
same,IC50,HCT-116 [2],> 25 µM
same,IC50,MDA-MB-231,> 25 µM
same,growth at 10 µM,CCRF-CEM,99.1%
same,growth at 10 µM,HL-60(TB),134%
same,growth at 10 µM,MOLT-4,131%
same,growth at 10 µM,RPMI-8226,113%
same,growth at 10 µM,A549,93%
same,growth at 10 µM,EKVX,103%
same,growth at 10 µM,HOP-62,80%
same,growth at 10 µM,HOP-92,158%
same,growth at 10 µM,NCI-H226,108%
same,growth at 10 µM,NCI-H23,93.4%
same,growth at 10 µM,NCI-H322M,109%
same,growth at 10 µM,NCI-H460,109%
same,growth at 10 µM,NCI-H522,71.9%
same,growth at 10 µM,HCC 2998,128%
same,growth at 10 µM,HCT-116 [3],85.2%
same,growth at 10 µM,HT-29,112%
same,growth at 10 µM,KM12,84.7%
same,growth at 10 µM,SW-620,92.2%
same,growth at 10 µM,SF-295,98.4%
same,growth at 10 µM,SF-539,111%
same,growth at 10 µM,SNB-19,113%
same,growth at 10 µM,SNB-75,108%
same,growth at 10 µM,U-251,105%
same,growth at 10 µM,Malme-3M,102%
same,growth at 10 µM,M14,96%
same,growth at 10 µM,SK-MEL-28,141%
same,growth at 10 µM,SK-MEL-5,99.7%
same,growth at 10 µM,UACC-257,105%
same,growth at 10 µM,UACC-62,96.8%
same,growth at 10 µM,OVCAR-4,112%
same,growth at 10 µM,OVCAR-5,119%
same,growth at 10 µM,OVCAR-8,101%
same,growth at 10 µM,NCI/ADR-RES,113%
same,growth at 10 µM,SK-OV-3,113%
same,growth at 10 µM,786-0,93.8%
same,growth at 10 µM,ACHN,96.3%
same,growth at 10 µM,CAKI-1,100%
same,growth at 10 µM,RXF 393,112%
same,growth at 10 µM,SN12C,102%
same,growth at 10 µM,TK-10,94.2%
same,growth at 10 µM,UO-31,89.5%
same,growth at 10 µM,MCF7,100%
